Columns and labels:
Escherichia coli [1] = experiment: Inhibition of Escherichia coli FimH-mediated hemagglutinination of human red blood cells assessed as drug level required for > 90% inhibition of hemagglutinination after 30 mins by hemagglutinination inhibition assay
Escherichia coli [2] = experiment: Binding affinity to […] Escherichia coli FimH-lectine domain assessed as melting temperature at 100 uM by differential scanning fluorometric assay
Outline: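 Untagged FimH lectin domain (residues 1–158 of UPEC J96 FimH), 5 µg in a 50 µl reaction of HBS (20mM HEPES pH 7.5, 150mM NaCl). Compound at 100µM final, diluted from DMSO stocks, with SYPRO Orange at 5X final. Controls were FimH alone plus 0.2% DMSO. Melt curve ran from 20–90°C in 0.5 °C steps of 15 s each, with fluorescence read on the HEX channel.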

Escherichia coli [3] = experiment: Antibacterial activity against Escherichia coli K-12 ATCC 25404 assessed as inhibition of biofilm formation after 2 hrs by confocal laser microscopic analysis; format: functional, organism-based; conditions: for IC50: Escherichia coli, K-12 ATCC 25404, 2 h
[4] = Binding affinity to biotinylated Escherichia coli FimH-lectin domain after 30 mins by biolayer interferometry method
Outline: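 FimH lectin domain biotinylated 1:1, loaded at 50μg/ml in HBS (20mM HEPES pH 7.5, 150mM NaCl) onto streptavidin tips, biocytin-blocked. Compound applied as 7 twofold dilutions in HBS for 10 min association, then 30 min dissociation, 30°C with shaking. Referenced to biocytin-blocked pins for drift and nonspecific binding. Kd from global kinetic fitting.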

[5] = Effective permeability of the compound by PAMPA assay; format: ADME; set-up: unit not given here
Mus musculus [6] = experiment: Ratio of drug uptake in mouse urine to plasma at 50 mg/kg, po measured after 6 hrs; conditions: in vivo
[7] = Plasma concentration in mouse at 100 mg/kg, po measured after 6 hrs; format: ADME, organism-based; set-up: dose 100 mg/kg, route oral
Outline: (§1)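 Oral dosing in mice. Urine and plasma compound levels quantified by LC-MS/MS in selected reaction monitoring mode. The phenolic biphenyl hydrolysis product (R group) in urine was monitored at transition 285/254.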

[8] = Drug level in mouse urine at 100 mg/kg, po measured after 6 hrs; format: ADME, organism-based; set-up: dose 100 mg/kg, route oral; conditions: read-out: Drug uptake; outline: as §1
Mus musculus [9] = experiment: Stability in mouse urinary tract infection model assessed as hydrolysis of glycosidic bond at 10 to 200 mg/kg, po; format: ADME, organism-based, Urine; set-up: dose 10-200 mg/kg, route oral; conditions: in vivo; outline: as §1
[10] = Drug metabolism in mouse urine assessed as formation of phenolic biphenyl metabolite at 10 to 200 mg/kg, po; format: ADME, organism-based; set-up: dose 10-200 mg/kg, route oral; conditions: in vivo; outline: as §1
[11] = Drug level in mouse urine at 50 mg/kg, po measured after 6 hrs; format: ADME, organism-based; set-up: dose 50 mg/kg, route oral; conditions: read-out: Drug uptake
Outline: (§2)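 Oral dosing in mice at 50 mg/kg. Plasma and urine sampled at 30 min and 1, 2, 3, 4, 6 h after dosing. Compound quantified by LC-MS/MS in selected reaction monitoring mode.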

[12] = Plasma concentration in mouse at 50 mg/kg, po measured after 6 hrs; format: ADME, organism-based; set-up: dose 50 mg/kg, route oral; outline: as §2

Row | Compound | EC>90 (Escherichia coli [1]) | Tm (Escherichia coli [2]) | Kd [4] | other results
1 | O=C(Nc1ccncc1)c1cccc(-c2ccc(O[C@H]3O[C@H](CO)[C@@H](O)[C@H](O)[C@@H]3O)cc2)c1 | 0.25 µM | – | – | –
2 | NC(=O)Nc1csc(-c2ccc(O[C@H]3O[C@H](CO)[C@@H](O)[C@H](O)[C@@H]3O)cc2)c1 | 1 µM | – | – | –
3 | CNC(=O)c1cccc(-c2ccc(O[C@H]3O[C@H](CO)[C@@H](O)[C@H](O)[C@@H]3O)cc2)c1 | 0.5 µM | 73.4 °C | – | IC50 (Escherichia coli [3]): 1350 nM
4 | COC(=O)c1cc(O[C@H]2O[C@H](CO)[C@@H](O)[C@H](O)[C@@H]2O)cc(C(=O)OC)c1 | – | 73.2 °C | 3.45 nM | –
5 | NC(=O)c1cccc(-c2ccc(O[C@H]3O[C@H](CO)[C@@H](O)[C@H](O)[C@@H]3O)cc2)c1 | – | 71.7 °C | 1 nM | –
6 | O=c1[nH]ccc2ccc(-c3ccc(O[C@H]4O[C@H](CO)[C@@H](O)[C@H](O)[C@@H]4O)cc3)cc12 | 0.1 µM | – | – | –
7 | COC(=O)c1cccc(-c2ccc(O[C@H]3O[C@H](CO)[C@@H](O)[C@H](O)[C@@H]3O)cc2C(=O)OC)c1 | 1 µM | – | – | log Pe [5]: -4.08
8 | CNC(=O)c1cccc(-c2ccc(O[C@H]3O[C@H](CO)[C@@H](O)[C@H](O)[C@@H]3O)c(Cl)c2)c1 | 0.12 µM | – | – | Ratio (Mus musculus [6]): 10; IC50 (Escherichia coli [3]): 520 nM
9 | COC(=O)c1cccc(O[C@H]2O[C@H](CO)[C@@H](O)[C@H](O)[C@@H]2O)c1 | – | 70.8 °C | – | –
10 | COC(=O)c1csc(-c2ccc(O[C@H]3O[C@H](CO)[C@@H](O)[C@H](O)[C@@H]3O)cc2)c1 | 2 µM | – | – | –
11 | COC(=O)c1cc(C(=O)OC)cc(-c2ccc(O[C@H]3O[C@H](CO)[C@@H](O)[C@H](O)[C@@H]3O)cc2)c1 | – | 72.5 °C | – | –
12 | OC[C@H]1O[C@H](OCc2ccccc2)[C@@H](O)[C@@H](O)[C@@H]1O | – | – | 43.7 nM | –
13 | OC[C@H]1O[C@H](Oc2ccc3ccccc3c2)[C@@H](O)[C@@H](O)[C@@H]1O | – | 70.8 °C | 2.72 nM | –
14 | OC[C@H]1O[C@H](Oc2ccc(-c3cccc(C(F)(F)F)c3)cc2)[C@@H](O)[C@@H](O)[C@@H]1O | – | 68.3 °C | 1.56 nM | –
15 | CS(=O)(=O)Nc1cccc(-c2ccc(O[C@H]3O[C@H](CO)[C@@H](O)[C@H](O)[C@@H]3O)cc2)c1 | – | 70.9 °C | 2 nM | –
16 | OC[C@H]1O[C@H](Oc2ccc(-c3ccc4ccncc4c3)cc2)[C@@H](O)[C@@H](O)[C@@H]1O | 0.75 µM | – | – | –
17 | OC[C@H]1O[C@H](Oc2ccc(-c3ccccc3)cc2)[C@@H](O)[C@@H](O)[C@@H]1O | – | 71.2 °C | 3 nM | –
18 | CC(=O)Nc1cccc(-c2ccc(O[C@H]3O[C@H](CO)[C@@H](O)[C@H](O)[C@@H]3O)cc2)c1 | – | 72.3 °C | 1.14 nM | –
19 | OC[C@H]1O[C@H](Oc2ccc(-c3cccc4cnccc34)cc2)[C@@H](O)[C@@H](O)[C@@H]1O | 0.25 µM | – | – | –
20 | CNC(=O)c1cc(C(=O)NC)cc(-c2ccc(O[C@H]3O[C@H](CO)[C@@H](O)[C@H](O)[C@@H]3O)cc2)c1 | – | 74.4 °C | 0.14 nM | log Pe [5]: -4.51; concentration at 6 h [7]: 0.01 µM; Ratio (Mus musculus [6]): 10; concentration at 6 h [8]: 4.85 µM; Stability (Mus musculus [9]): Unstable; Drug metabolism [10]: Active; MED (Escherichia coli [3]): 0.74 µM; IC50 (Escherichia coli [3]): 740 nM
21 | COC(=O)c1cccc(-c2ccc(O[C@H]3O[C@H](CO)[C@@H](O)[C@H](O)[C@@H]3O)c(C(F)(F)F)c2)c1 | 0.03 µM | – | – | log Pe [5]: -3.91; IC50 (Escherichia coli [3]): 170 nM
22 | CNC(=O)c1cc(C(=O)NC)cc(-c2ccc(O[C@H]3O[C@H](CO)[C@@H](O)[C@H](O)[C@@H]3O)c(C)c2)c1 | 0.016 µM | 75.8 °C | – | log Pe [5]: -8.46; Ratio (Mus musculus [6]): 10; IC50 (Escherichia coli [3]): 73 nM
23 | COc1cccc(-c2ccc(O[C@H]3O[C@H](CO)[C@@H](O)[C@H](O)[C@@H]3O)cc2)c1 | – | 71.8 °C | 1.25 nM | –
24 | COC(=O)c1cccc(-c2ccc(O[C@H]3O[C@H](CO)[C@@H](O)[C@H](O)[C@@H]3O)c(OC)c2)c1 | 0.19 µM | – | – | IC50 (Escherichia coli [3]): 890 nM

Row | Compound | EC>90 (Escherichia coli [1]) | Tm (Escherichia coli [2]) | Kd [4] | other results
25 | O=C(c1cccc(-c2ccc(O[C@H]3O[C@H](CO)[C@@H](O)[C@H](O)[C@@H]3O)cc2)c1)N1CCNCC1 | 4 µM | – | – | –
26 | COC(=O)c1cncc(-c2ccc(O[C@H]3O[C@H](CO)[C@@H](O)[C@H](O)[C@@H]3O)cc2)c1 | 0.19 µM | – | – | –
27 | OC[C@H]1O[C@H](Oc2ccccc2)[C@@H](O)[C@@H](O)[C@@H]1O | 30 µM | 68.9 °C | – | –
28 | NCCNC(=O)c1cccc(-c2ccc(O[C@H]3O[C@H](CO)[C@@H](O)[C@H](O)[C@@H]3O)cc2)c1 | 3 µM | – | – | –
29 | OC[C@H]1O[C@H](Oc2ccc(-c3ccc4ncncc4c3)cc2)[C@@H](O)[C@@H](O)[C@@H]1O | 0.38 µM | – | – | –
30 | COC(=O)c1sc(-c2ccc(O[C@H]3O[C@H](CO)[C@@H](O)[C@H](O)[C@@H]3O)cc2)cc1NC(N)=O | 0.02 µM | – | – | –
31 | COC(=O)c1ccc(-c2ccc(O[C@H]3O[C@H](CO)[C@@H](O)[C@H](O)[C@@H]3O)cc2)cc1 | – | – | 3.99 nM | –
32 | O=C(Nc1cccnc1)c1cccc(-c2ccc(O[C@H]3O[C@H](CO)[C@@H](O)[C@H](O)[C@@H]3O)cc2)c1 | 0.37 µM | 72.5 °C | – | –
33 | COc1ccccc1-c1ccc(O[C@H]2O[C@H](CO)[C@@H](O)[C@H](O)[C@@H]2O)cc1 | – | 70.7 °C | – | –
34 | CNC(=O)c1cccc(-c2ccc(O[C@H]3O[C@H](CO)[C@@H](O)[C@H](O)[C@@H]3O)c(C)c2)c1 | 0.06 µM | 74.5 °C | – | log Pe [5]: -3.89; concentration at 6 h [11]: 4.37 µM; concentration at 6 h [12]: 0.1 µM; Ratio (Mus musculus [6]): 10; IC50 (Escherichia coli [3]): 160 nM
35 | COC(=O)c1cccc(-c2ccc(O[C@H]3O[C@H](CO)[C@@H](O)[C@H](O)[C@@H]3O)c(F)c2)c1 | 0.75 µM | – | – | –
36 | OCc1cccc(-c2ccc(O[C@H]3O[C@H](CO)[C@@H](O)[C@H](O)[C@@H]3O)cc2)c1 | – | 71.2 °C | 2.61 nM | –
37 | O=C(O)c1cccc(-c2ccc(O[C@H]3O[C@H](CO)[C@@H](O)[C@H](O)[C@@H]3O)cc2)c1 | – | 70.9 °C | 2.21 nM | –
38 | CN1CCN(C(=O)c2cccc(-c3ccc(O[C@H]4O[C@H](CO)[C@@H](O)[C@H](O)[C@@H]4O)cc3)c2)CC1 | 4 µM | – | – | –
39 | O=C(O)c1cc(C(=O)O)cc(-c2ccc(O[C@H]3O[C@H](CO)[C@@H](O)[C@H](O)[C@@H]3O)cc2)c1 | – | 72.4 °C | 14.5 nM | –
40 | CNC(=O)c1cc(C(=O)NC)cc(-c2ccc(O[C@H]3O[C@H](CO)[C@@H](O)[C@H](O)[C@@H]3O)c(C(F)(F)F)c2)c1 | 0.008 µM | 76.2 °C | – | log Pe [5]: -6.27; concentration at 6 h [11]: 0.89 µM; concentration at 6 h [12]: 0.04 µM; Ratio (Mus musculus [6]): 10; IC50 (Escherichia coli [3]): 43 nM
41 | COC(=O)c1cccc(-c2ccc(O[C@H]3O[C@H](CO)[C@@H](O)[C@H](O)[C@@H]3O)c(C)c2)c1 | 0.12 µM | – | – | IC50 (Escherichia coli [3]): 330 nM
42 | CNS(=O)(=O)c1cccc(-c2ccc(O[C@H]3O[C@H](CO)[C@@H](O)[C@H](O)[C@@H]3O)cc2)c1 | – | 72 °C | 0.49 nM | –
43 | COC(=O)c1cccc(-c2ccc(O[C@H]3O[C@H](CO)[C@@H](O)[C@H](O)[C@@H]3O)cc2)c1 | – | 73.4 °C | 0.08 nM | log Pe [5]: -5.42; IC50 (Escherichia coli [3]): 940 nM
44 | COC(=O)c1cc(-c2ccc(O[C@H]3O[C@H](CO)[C@@H](O)[C@H](O)[C@@H]3O)cc2)ccn1 | 0.5 µM | 73.7 °C | – | –
45 | CNC(=O)c1cccc(-c2ccc(O[C@H]3O[C@H](CO)[C@@H](O)[C@H](O)[C@@H]3O)c(C(F)(F)F)c2)c1 | 0.03 µM | 72.3 °C | – | Ratio (Mus musculus [6]): 10; IC50 (Escherichia coli [3]): 130 nM
46 | COC(=O)c1ccc(-c2ccc(O[C@H]3O[C@H](CO)[C@@H](O)[C@H](O)[C@@H]3O)cc2)s1 | 1 µM | – | – | –
47 | COC(=O)c1cccc(-c2ccc(O[C@H]3O[C@H](CO)[C@@H](O)[C@H](O)[C@@H]3O)c(Cl)c2)c1 | 0.03 µM | – | – | log Pe [5]: -4.29; IC50 (Escherichia coli [3]): 260 nM
48 | O=C(NCCO)c1cccc(-c2ccc(O[C@H]3O[C@H](CO)[C@@H](O)[C@H](O)[C@@H]3O)cc2)c1 | 0.5 µM | – | – | –

Reference: ChEMBL document CHEMBL2057137, “Lead optimization studies on FimH antagonists: discovery of potent and orally bioavailable ortho-substituted biphenyl mannosides” (J Med Chem, 2012)
